Experiments:
[1] = target: GABA-A receptor; anion channel; assay: In vitro affinity against Benzodiazepine receptor binding to rat cortical membranes (using [3H]- flumazenil as radioligand).
In short: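 Male Wistar rat (~200 g) cerebral cortex membranes, washed in Tris-citrate 50 mM pH 7.1, 2 mg original tissue/mL. Filtered, then scintillation counting. Duplicates.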

[2] = target: GABA-A receptor; anion channel (Rattus norvegicus) (UniProt O09028+P15431+P18506+P18508+P19969+P20236+P23574+P23576+P28471+P28473+P30191+P62813+P63079+P63138+Q91ZM7+Q9ES14); assay: Ratio of Ki value without GABA and Ki value in the presence of GABA.; assay type: protein-complex assay

Row | Structure (SMILES) | Ki [1] [µM] | GABA ratio [2]
1 | CCc1c(C(=O)OC)ncc2[nH]c3cc(OC)c(OC)cc3c12 | 0.0076 | 0.57
2 | Cc1ccc2oc(-c3cccc([N+](=O)[O-])c3)cc(=O)c2c1[N+](=O)[O-] | 0.0019 | 1.41
3 | Cc1ccc2sc(-c3cccc([N+](=O)[O-])c3)cc(=O)c2c1 | 0.033 | 1.51
4 | Cc1ccc2oc(-c3ccc([N+](=O)[O-])cc3)cc(=O)c2c1 | 7.3 | 
5 | Cc1cccc(-c2cc(=O)c3cc(C)ccc3o2)c1 | 0.029 | 1.63
6 | Cc1ccc2oc(-c3cccc([N+](=O)[O-])c3)cc(=O)c2c1 | 0.0056 | 0.72
7 | Cc1ccc2oc(-c3ccccc3[N+](=O)[O-])cc(=O)c2c1 | 1 | 1.49
8 | Cc1ccc2sc(-c3ccccc3)cc(=O)c2c1 | 0.31 | 1.35
9 | O=c1c(Br)c(-c2ccccc2)oc2ccccc12 | > 75 | 
10 | O=c1cc(-c2ccc([N+](=O)[O-])cc2)oc2ccc([N+](=O)[O-])cc12 | 17 | 
11 | O=c1cc(-c2cccc([N+](=O)[O-])c2)oc2ccc(Br)cc12 |  | 1.4
12 | O=c1cc(-c2cccc([N+](=O)[O-])c2)oc2ccc([N+](=O)[O-])cc12 |  | 1.3
13 | O=c1cc(-c2ccccc2)oc2cccc(O)c12 [5-HYDROXYFLAVONE] | 1.9 | 1.03
14 | O=c1cc(-c2ccccc2)oc2ccc(Br)cc12 [6-BROMOFLAVONE] | 0.07 | 1.8
15 | O=c1cc(-c2ccccc2)oc2ccc(O)cc12 [6-HYDROXYFLAVONE] | 0.4 | 1.06
16 | COc1ccc2oc(-c3ccccc3)cc(=O)c2c1 [6-METHOXYFLAVONE] | 0.57 | 1.51
17 | Cc1ccc2oc(-c3ccccc3)cc(=O)c2c1 [6-METHYLFLAVONE] | 0.125 | 0.98
18 | O=c1cc(-c2ccccc2)oc2cc(O)ccc12 [7-HYDROXYFLAVONE] | 4.2 | 1.14
19 | O=c1cc(-c2ccc(O)cc2)oc2cc(O)cc(O)c12 [APIGENIN] | 0.77 | 1.03
20 | O=c1cc(-c2ccccc2)oc2ccc3ccccc3c12 [BETA-NAPHTHOFLAVONE] | 1.48 | 1.28
21 | O=c1cc(-c2ccccc2)oc2cc(O)cc(O)c12 [CHRYSIN] | 0.92 | 0.9
22 | O=c1cc(-c2ccccc2)oc2ccccc12 [FLAVONE] | 4.2 | 1.05

Reference: ChEMBL document CHEMBL1132447, “Structure-activity relationships and molecular modeling analysis of flavonoids binding to the benzodiazepine site of the rat brain GABA(A) receptor complex” (J Med Chem, 1999)
